Results: ChEMBL document CHEMBL3286367, “Synthesis of new class of spirocarbocycle derivatives by multicomponent domino reaction and their evaluation for antimicrobial, anticancer activity and molecular docking studies” (2014)
Values after ≈ are worked out from the molar mass of the structure shown. Active and inactive are the calls of the source. The rule behind the calls is not given here.

Tests used:
Malassezia pachydermatis = test: Antifungal activity against Malassezia pachydermatis assessed as zone of inhibition at 1 mg/disc after 48 hrs incubation by disc diffusion assay; format: functional
Procedure, shortened: (§1)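 Disc diffusion on Mueller Hinton agar with swabbed cultures, 1 mg compound per disc. Discs stood 30 min at room temperature for diffusion, then plates incubated 48 h at 28 °C. Solvent as negative control. Yeast pre-grown in Sabouraud dextrose broth at 28 °C for 48-72 h; filamentous fungal spores came from SDA slants grown 10 days at 28 °C. Zone diameters in mm; run twice.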

Staphylococcus aureus [1] = test: Antimicrobial activity against methicillin-resistant Staphylococcus aureus assessed as zone of inhibition at 1 mg/disc after 24 hrs incubation by disc diffusion assay; format: functional
Procedure, shortened: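 Inoculum grown in Mueller Hinton broth 24 h at 37°C, swabbed onto Mueller Hinton agar and dried 10 min. Discs loaded at 1 mg/disc, then 30 min at room temperature for diffusion. Plates incubated 24 h at 37°C. Solvent negative control; streptomycin positive control. Zone of inhibition read in mm; experiment done twice.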

Proteus vulgaris [2] = test: Antimicrobial activity against Proteus vulgaris MTCC 1771 assessed as zone of inhibition at 1 mg/disc after 24 hrs incubation by disc diffusion assay; format: functional
Procedure, shortened: (§2)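 Inocula grown in Mueller Hinton broth for 24 h at 37 °C and swabbed onto Mueller Hinton agar. Discs carried 1 mg compound each and stood 30 min at room temperature before 24 h incubation at 37 °C. Solvent as negative control. Inhibition zones recorded in mm; experiment done twice.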

Candida albicans = test: Antifungal activity against Candida albicans MTCC 227 assessed as zone of inhibition at 1 mg/disc after 48 hrs incubation by disc diffusion assay; format: functional; procedure, shortened: as §1
Proteus vulgaris [3] = test: Antimicrobial activity against Proteus vulgaris MTCC 1771 assessed as absence of visible growth after 48 to 72 hrs; format: functional
Micrococcus luteus [4] = test: Antimicrobial activity against Micrococcus luteus MTCC 106 assessed as absence of visible growth after 48 to 72 hrs; format: functional
Staphylococcus aureus [5] = test: Antimicrobial activity against Staphylococcus aureus MTCC 96 assessed as zone of inhibition at 1 mg/disc after 24 hrs incubation by disc diffusion assay; format: functional; procedure, shortened: as §2
[6] = test system: Staphylococcus epidermidis; test: Antimicrobial activity against Staphylococcus epidermidis MTCC 3615 assessed as absence of visible growth after 48 to 72 hrs; format: functional
Shigella flexneri [7] = test: Antimicrobial activity against Shigella flexneri MTCC 1457 assessed as absence of visible growth after 24 hrs
Micrococcus luteus [8] = test: Antimicrobial activity against Micrococcus luteus MTCC 106 assessed as zone of inhibition at 1 mg/disc after 24 hrs incubation by disc diffusion assay; format: functional; procedure, shortened: as §2
Salmonella typhimurium [9] = test: Antimicrobial activity against Salmonella typhimurium MTCC 1251 assessed as zone of inhibition at 1 mg/disc after 24 hrs incubation by disc diffusion assay; format: functional, Salmonella enterica subsp. enterica serovar Typhimurium; procedure, shortened: as §2
Klebsiella aerogenes [10] = test: Antimicrobial activity against Enterobacter aerogenes MTCC 111 assessed as absence of visible growth after 48 to 72 hrs; format: functional
Staphylococcus aureus [11] = test: Antimicrobial activity against Staphylococcus aureus MTCC 96 assessed as absence of visible growth after 48 to 72 hrs; format: functional
Klebsiella pneumoniae [12] = test: Antimicrobial activity against Klebsiella pneumonia MTCC 109 assessed as absence of visible growth after 24 hrs
Shigella flexneri [13] = test: Antimicrobial activity against Shigella flexneri MTCC 1457 assessed as zone of inhibition at 1 mg/disc after 24 hrs incubation by disc diffusion assay; format: functional; procedure, shortened: as §2
Staphylococcus aureus [14] = test: Antimicrobial activity against methicillin-resistant Staphylococcus aureus assessed as absence of visible growth after 48 to 72 hrs; format: functional
Procedure, shortened: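 Broth two-fold serial dilution in 96-well plates, 1000 to 7.81 µg/mL, compound dissolved in DMSO (2%). Inoculum grown in Mueller Hinton broth 24 h at 37°C. Streptomycin positive control. 5 µl of tested broth plated on MHA; MIC is the lowest concentration inhibiting visible growth on agar.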

Salmonella typhimurium [15] = test: Antimicrobial activity against Salmonella typhimurium MTCC 1251 assessed as absence of visible growth after 48 to 72 hrs; format: functional, Salmonella enterica subsp. enterica serovar Typhimurium; settings: Salmonella enterica
Klebsiella aerogenes [16] = test: Antimicrobial activity against Enterobacter aerogenes MTCC 111 assessed as zone of inhibition at 1 mg/disc after 24 hrs incubation by disc diffusion assay; format: functional; procedure, shortened: as §2
Klebsiella pneumoniae [17] = test: Antimicrobial activity against Klebsiella pneumonia MTCC 109 assessed as zone of inhibition at 1 mg/disc after 24 hrs incubation by disc diffusion assay; format: functional; procedure, shortened: as §2
[18] = test system: Staphylococcus epidermidis; test: Antimicrobial activity against Staphylococcus epidermidis MTCC 3615 assessed as zone of inhibition at 1 mg/disc after 24 hrs incubation by disc diffusion assay; format: functional; procedure, shortened: as §2
[19] = test system: Staphylococcus epidermidis; test: Antimicrobial activity against Staphylococcus epidermidis MTCC 3615 assessed as absence of visible growth after 24 hrs

Structure (SMILES) | inhibition zone (IZ) (Malassezia pachydermatis) [mm] | inhibition zone (IZ) (Staphylococcus aureus [1]) [mm] | inhibition zone (IZ) (Proteus vulgaris [2]) [mm] | inhibition zone (IZ) (Candida albicans) [mm] | MIC (Proteus vulgaris [3]) [µg/mL] | MIC (Micrococcus luteus [4]) [µg/mL] | inhibition zone (IZ) (Staphylococcus aureus [5]) [mm] | MIC (Shigella flexneri [7]) [µg/mL] | inhibition zone (IZ) (Micrococcus luteus [8]) [mm] | inhibition zone (IZ) (Salmonella typhimurium [9]) [mm] | MIC (Klebsiella aerogenes [10]) [µg/mL] | MIC (Staphylococcus aureus [11]) [µg/mL] | MIC (Klebsiella pneumoniae [12]) [µg/mL] | inhibition zone (IZ) (Shigella flexneri [13]) [mm] | MIC (Staphylococcus aureus [14]) [µg/mL] | MIC (Salmonella typhimurium [15]) [µg/mL] | inhibition zone (IZ) (Klebsiella aerogenes [16]) [mm] | inhibition zone (IZ) (Klebsiella pneumoniae [17]) [mm] | inhibition zone (IZ) [18] [mm] | MIC [19] [µg/mL] | other results
N#CC1=C(N)[C@]2(C(=O)Nc3ccccc32)[C@@H](c2ccc(Br)cc2)[C@@H]2CCCC=C12 | 10 | 12 | 9 | 10 | 1000 (≈ 2240 µM) | 1000 (≈ 2240 µM) | 12 | 1000 (≈ 2240 µM) | 8 | 11 | 250 (≈ 560 µM) | 250 (≈ 560 µM) | 500 (≈ 1120 µM) | 8 | 250 (≈ 560 µM) | 250 (≈ 560 µM) | 15 | 10 | 10 |  | MIC [6]: 500 µg/mL (≈ 1120 µM)
N#CC1=C(N)C2(C(=O)c3ccccc3C2=O)[C@@H](c2cccc3ccccc23)[C@@H]2CCCC=C12 (relative stereo) | 9 | 21 | 19 | 10 | 125 (≈ 290 µM) | 62.5 (≈ 145 µM) | 12 | 62.5 (≈ 145 µM) | 22 | 18 | 125 (≈ 290 µM) | 250 (≈ 581 µM) | 125 (≈ 290 µM) | 21 | 62.5 (≈ 145 µM) | 125 (≈ 290 µM) | 17 | 17 | 15 | 125 (≈ 290 µM) | 
N#CC1=C(N)C2(C(=O)c3ccccc3C2=O)[C@@H](c2ccccc2F)[C@@H]2CCC=C12 (relative stereo) |  | 16 | 14 |  | 250 (≈ 650 µM) | 250 (≈ 650 µM) | 14 | 250 (≈ 650 µM) | 12 | 12 | 250 (≈ 650 µM) | 250 (≈ 650 µM) | 250 (≈ 650 µM) | 10 | 125 (≈ 325 µM) | 250 (≈ 650 µM) | 15 | 15 | 17 | 125 (≈ 325 µM) | inhibition (Malassezia pachydermatis): inactive; inhibition (Candida albicans): inactive
N#CC1=C(N)C2(C(=O)c3ccccc3C2=O)[C@@H](c2ccoc2)[C@@H]2CCCC=C12 (relative stereo) | 12 | 13 | 15 | 13 | 250 (≈ 675 µM) | 125 (≈ 337 µM) | 14 | 250 (≈ 675 µM) | 18 | 10 | 250 (≈ 675 µM) | 250 (≈ 675 µM) | 250 (≈ 675 µM) | 14 | 250 (≈ 675 µM) | 500 (≈ 1350 µM) | 15 | 12 | 12 | 250 (≈ 675 µM) | 
N#CC1=C(N)C2(C(=O)c3ccccc3C2=O)[C@@H](c2ccccc2F)[C@@H]2CCCC=C12 (relative stereo) |  | 13 | 12 | 10 | 250 (≈ 627 µM) | 250 (≈ 627 µM) | 14 | 250 (≈ 627 µM) | 15 | 10 | 250 (≈ 627 µM) | 250 (≈ 627 µM) | 125 (≈ 314 µM) | 14 | 250 (≈ 627 µM) | 500 (≈ 1250 µM) | 12 | 16 | 14 | 250 (≈ 627 µM) | inhibition (Malassezia pachydermatis): inactive
Cc1ccc([C@H]2[C@@H]3CCCCC=C3C(C#N)=C(N)[C@]23C(=O)Nc2ccccc23)cc1 | 8 | 15 | 12 | 9 | 250 (≈ 632 µM) | 250 (≈ 632 µM) | 13 | 250 (≈ 632 µM) | 13 | 16 | 250 (≈ 632 µM) | 250 (≈ 632 µM) | 250 (≈ 632 µM) | 11 | 250 (≈ 632 µM) | 125 (≈ 316 µM) | 12 | 12 | 14 | 250 (≈ 632 µM) | 
N#CC1=C(N)C2(C(=O)c3ccccc3C2=O)[C@@H](c2cccs2)[C@@H]2CCCC=C12 (relative stereo) | 11 | 18 | 22 | 10 | 62.5 (≈ 162 µM) | 250 (≈ 647 µM) | 10 | 62.5 (≈ 162 µM) | 10 | 16 | 250 (≈ 647 µM) | 250 (≈ 647 µM) | 250 (≈ 647 µM) | 24 | 125 (≈ 323 µM) | 125 (≈ 323 µM) | 15 | 14 | 12 | 250 (≈ 647 µM) | 
